The record followed here is ChEMBL document CHEMBL1149123, “Antineoplastic agents. 499. Synthesis of hystatin 2 and related 1H-benzo[de][1,6]-naphthyridinium salts from aaptamine” (J Med Chem, 2004).

Assay [1] can be described thus: Effect on tubulin assembly was determined. It is filed as functional. In outline: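 Tubulin assembly tested in vitro, top concentration […].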
The subject of assay [2] is BXPC-3. The assay can be described thus: Inhibition of pancreatic BXPC-3 cell proliferation. Format: functional. The note with it: Homo sapiens, read-out: ED50 (the source's name).
Assay [3] relates to Candida albicans. Briefly: Antimicrobial activity against Candida albicans; No inhibition at 64 ug/mL. Format: functional, organism-based.
For assay [4], the system named is Cryptococcus neoformans. Briefly: Antimicrobial activity against Cryptococcus neoformans; No inhibition at 64 ug/mL. Format: functional, organism-based.
The subject of assay [5] is DU-145. Briefly: Inhibition of prostate DU-145 cell proliferation. The note with it: Homo sapiens, read-out: ED50 (the source's name). Format: functional.
Assay [6] deals with Enterobacter cloacae. The assay can be described thus: Antimicrobial activity against Enterobacter cloacae; No inhibition at 64 ug/mL. Format: functional, organism-based.
Assay [7] relates to Enterococcus faecalis. The assay can be described thus: Antimicrobial activity against Enterococcus faecali; No inhibition at 64 ug/mL. Format: functional.
Assay [8] has as its system Escherichia coli. The assay can be described thus: Antimicrobial activity against Escherichia coli; No inhibition at 64 ug/mL. It is filed as functional.
In assay [9] the test system is MCF7. Briefly: Inhibition of breast MCF-7 cell proliferation. Format: functional. The note with it: Homo sapiens, read-out: ED50 (the source's name).
Assay [10] relates to Micrococcus luteus. The assay can be described thus: Antimicrobial activity against Micrococcus luteus; 0.5-2. Format: functional.
For assay [11], the system named is NCI-H460. Briefly: Inhibition of lung NCI-H460 cell proliferation. It is filed as functional. The note with it: Homo sapiens, read-out: ED50 (the source's name).
Assay [12] has as its system Mycobacterium tuberculosis. Briefly: Antimicrobial activity against Mycobacterium tuberculosis at 6.25 ug/mL. Format: functional.
Assay [13] deals with Neisseria gonorrhoeae. The assay can be described thus: Antimicrobial activity against Neisseria gonorrhoeae; No inhibition at 64 ug/mL. It is filed as functional.
The test system of assay [14] is P388. The assay can be described thus: Inhibition of murine leukemia P388 cell proliferation. It is filed as functional. The note with it: Mus musculus, read-out: ED50 (the source's name).
For assay [15], the target named is Protein kinase C alpha type (Homo sapiens) (UniProt P17252). The assay can be described thus: Inhibition of PKC alpha. The method, boiled down: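 Competition with [20-³H]phorbol 12,13-dibutyrate binding to PKC alpha. Full dose–response curves of binding inhibition were determined.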
Assay [16] has the same target. Briefly: Inhibition of PKC alpha at […]. The note with it: concentration not given here. In outline:
(§1)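 PKC alpha ligand binding, measured as inhibition of [20-³H]phorbol 12,13-dibutyrate binding at a single compound concentration of […]. Triplicate measurements in single or triplicate experiments, depending on compound. Reported as percent inhibition, mean ± SEM.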

The target is the same in assay [17]. The assay can be described thus: Displacement of [20-3H]-phorbol 12,13-dibutyrate from protein kinase C alpha at […]. The note with it: concentration not given here. The method, boiled down:
as §1

For assay [18], the system named is SF-268. Briefly: Inhibition of CNS SF-268 cell proliferation. Format: functional. The note with it: Homo sapiens, read-out: ED50 (the source's name).
For assay [19], the system named is Staphylococcus aureus. The assay can be described thus: Antimicrobial activity against Staphylococcus aureus; No inhibition at 64 ug/mL. It is filed as functional, organism-based.
The subject of assay [20] is Streptococcus pneumoniae. Briefly: Antimicrobial activity against Streptococcus pneumoniae; No inhibition at 64 ug/mL. It is filed as functional.
Assay [21] has as its system Stenotrophomonas maltophilia. Briefly: Antimicrobial activity against Stenotrophomonas maltophilia; No inhibition at 64 ug/mL. Format: functional, organism-based.
Assay [22] has as its system KM-20L2. The assay can be described thus: Inhibition of colon KM20L2 cell proliferation. Format: functional. The note with it: Homo sapiens, read-out: ED50 (the source's name).
The subject of assay [23] is Micrococcus luteus. Briefly: Antimicrobial activity against Micrococcus luteus. It is filed as functional.
Assay [24] deals with Neisseria gonorrhoeae. Briefly: Antimicrobial activity against Neisseria gonorrhoeae. It is filed as functional.
Assay [25] relates to Streptococcus pneumoniae. The assay can be described thus: Antimicrobial activity against Streptococcus pneumoniae. It is filed as functional.
The subject of assay [26] is Micrococcus luteus. The assay can be described thus: Antimicrobial activity against Micrococcus luteus; 8-16. Format: functional.
In assay [27] the test system is Micrococcus luteus. The assay can be described thus: Antimicrobial activity against Micrococcus luteus; No inhibition at 64 ug/mL. Format: functional, organism-based.

Activity calls are given as the source filed them. The calls are words filed in the database; no cut-off is given here.

A word on the IC50: it is the point on the concentration scale where inhibition reaches its midpoint. Low values mean greater potency, high ones weaker potency. Take `COc1cc2ccnc3c2c(c1O)N(C)C=C3` [ISOAAPTAMINE]: the IC50 in assay [1] came to 31 µM.

For orientation: inhibition means the relative decrease from the control value, in per cent. As for `COc1cc2c3c(cc[n+](Cc4ccccc4)c3c1OC)N(Cc1ccccc1)C=C2.[Cl-]`, the EC50 in [2] came out at 0.061 µg/mL; in [5], 0.036 µg/mL; in assay [9] it was 0.27 µg/mL; in [11] it was 0.26 µg/mL; in [14], 0.234 µg/mL; in [18] it was 0.064 µg/mL. The EC50 in assay [22] came out at 0.055 µg/mL. In addition, the outcome in assay [3], in assay [4], in [6], in assay [19] and in assay [21] was inactive. In addition, the Activity came out at 32 µg/mL in assay [7]; 8 µg/mL in assay [8]; 2 µg/mL in assay [10]; 0.25 µg/mL in assay [13]; 32 µg/mL in [20]. For the same compound, the inhibition at 6.25 µg/mL in assay [12] was 98%. Also, the ID50 in assay [15] amounted to 20.8 µM. In addition, the inhibition in assay [16] worked out at 71.1%; in [17], 11.8%.

On to `COc1cc2c3c(ccnc3c1OC)N(C)C=C2`, for which the EC50 in assay [2], in [5], in [9], in assay [11], in [14] and in [18] was above 10 µg/mL each time. For the same compound, in assay [22], the EC50 was above 10 µg/mL. Moreover, the inhibition in assay [16] was below 6%.

For the compound `COc1ccc(CN2C=Cc3cc(OC)c(OC)c4nccc2c34)cc1.Cl`, the EC50 in [2] came out at 4.2 µg/mL; in assay [5] it was 3.1 µg/mL; in [9], 8 µg/mL; in assay [11], 5.1 µg/mL; in assay [14] it was 2.19 µg/mL; in assay [18] it was 8.2 µg/mL. Moreover, the EC50 in [22] came to 3.9 µg/mL. Besides, the outcome in assay [3], in assay [4], in [6], in assay [7], in assay [8] and in [19] was inactive. Further, the outcome in assay [21] was inactive. Besides, the Activity in [23], in assay [24] and in assay [25] was 64 µg/mL in each case. In addition, the inhibition in assay [16] was below 6%; in assay [17] it was 9.2%.

As to `COc1ccc(C[n+]2ccc3c4c(cc(OC)c(OC)c42)C=CN3Cc2cc(OC)c(OC)c(OC)c2)cc1O.[Br-]`, the EC50 in assay [2], in assay [5], in assay [9], in assay [11], in assay [14] and in assay [18] was above 10 µg/mL throughout. The EC50 in assay [22] is above 10 µg/mL. For the same compound, the outcome in assay [3], in [4], in [6], in assay [7], in [8] and in assay [13] was inactive. The outcome in assay [19], in assay [20] and in assay [21] was inactive. The compound further showed an Activity in assay [26] of 16 µg/mL. Besides, the inhibition in assay [16] came out at 43.2%; in assay [17], 16%.

Consider `COc1cc(CN2C=Cc3cc(OC)c(OC)c4nccc2c34)cc(OC)c1OC.Cl`, for which the EC50 in assay [2] was above 10 µg/mL; in [5], above 10 µg/mL; in [9], above 10 µg/mL; in assay [11], above 10 µg/mL; in assay [14], 4.64 µg/mL; in assay [18], above 10 µg/mL. Besides, the EC50 in assay [22] stood at 3.4 µg/mL. Further, the outcome in [3], in assay [4], in assay [6], in [7], in assay [8] and in assay [27] was inactive. Further, the result in assay [19], in assay [20] and in assay [21] was inactive. In [24], this compound gave an Activity of 64 µg/mL. In assay [16], this compound yielded an inhibition below 6%.

`COc1cc2c3c(ccnc3c1OC)N(Cc1ccccc1)C=C2.Cl`: the EC50 in [2] was 4.3 µg/mL; in assay [5] it was 4.4 µg/mL; in assay [9], above 10 µg/mL; in assay [11], 4.9 µg/mL; in [14] it was 1.64 µg/mL; in assay [18], above 10 µg/mL. For the same compound, the EC50 in assay [22] came to 2.2 µg/mL. Also, the result in assay [3], in assay [4], in [6], in assay [7], in assay [8] and in [27] was inactive. Moreover, the result in assay [19] and in assay [21] was inactive. The Activity in assay [24] and in assay [25] was 64 µg/mL in each case. Moreover, the inhibition in assay [16] is below 6%; in [17], 6.4%.

On to `COc1cc2c3c(cc[n+](C)c3c1OC)N(C)C=C2.[I-]`, for which the EC50 in [2] was 7.1 µg/mL; in assay [5], 3.5 µg/mL; in assay [9], 4.9 µg/mL; in [11] it was above 10 µg/mL; in [14], 3.89 µg/mL; in assay [18] it was 0.69 µg/mL. In addition, the EC50 in [22] is 6.1 µg/mL. Further, the inhibition in [16] was below 6%.
